Fewer inactive variants are shown than the library holds.
B1: tRNA (parent)
chain: GUUCCGUUGGCGUAAUGGUAACGCGUCUCCCUCCUAAGGAGAAGACUGCGGGUUCGAGUCCCGUACGGAACG

Variants of: B1
Assay: yeast fitness relative to wild type (ratio to wild type); higher = fitter; tRNA-Arg(CCU), competitive growth, 37 C, YPD
Summary of the method: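 Gene amplicons from the start population and from each of six end populations were read by 100-nucleotide paired-end sequencing. Those end populations came from pooled Saccharomyces cerevisiae strains carrying tRNA-Arg(CCU) gene variants at the native locus, competed in YPD at 37°C for 24 hours. Fitness relative to wild type was worked out from changes in genotype frequencies. Genotypes needed ≥ 100 starting reads, and estimates < 0.5 were set to 0.5.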
C29A C30U G48A G50A C60A showed a yeast fitness of at most 0.5. Work on C29A C31A A40U C49U yielded a yeast fitness of at most 0.5. C29A C31G C49A C55G gave a yeast fitness of 0.549. Work on C29A C33G A45C yielded a yeast fitness of 0.543. C29A C33G A70G showed a yeast fitness of at most 0.5. Variant C29A C33G U35C C49U A57C C60A has a yeast fitness of 0.644. C29A C33U G67A showed a yeast fitness of at most 0.5. In the case of C29A C33U U47A A57U, the yeast fitness is reported as at most 0.5. C29A C34G gave a yeast fitness of at most 0.5. For C29A C34G A36G A40C U47A U64C, the yeast fitness was at most 0.5. For C29A C34G A42C C49G G68A, the yeast fitness was at most 0.5. Variant C29A C34U A36U has a yeast fitness of 0.568. In the case of C29A C46A C55A A57G, the yeast fitness is reported as at most 0.5. Work on C29A C46G A65G A70U yielded a yeast fitness of at most 0.5. Work on C29A C46U yielded a yeast fitness of 0.724. Variant C29A C49A A70G has a yeast fitness of at most 0.5. Variant C29A C49A C62A C66U has a yeast fitness of at most 0.5. Work on C29A C49G C55U yielded a yeast fitness of at most 0.5. In the case of C29A C49U, the yeast fitness is reported as 0.627. C29A C55U A69U showed a yeast fitness of at most 0.5. C29A C55U G63C gave a yeast fitness of at most 0.5. With C29A C55U G63C U64C the yeast fitness was at most 0.5. C29A C60A showed a yeast fitness of 0.616. Variant C29A C62U has a yeast fitness of 0.723. Work on C29A C66A G68C yielded a yeast fitness of at most 0.5. Variant C29A C66U has a yeast fitness of 0.627. C29A G39A C49A C66G gave a yeast fitness of at most 0.5. C29A G41A A43C A69C gave a yeast fitness of at most 0.5. C29A G41A A43C C49U showed a yeast fitness of at most 0.5. For C29A G44A A70G, the yeast fitness was 0.804. Variant C29A G48A C66U has a yeast fitness of at most 0.5. Variant C29A G50A has a yeast fitness of 0.678. With C29A G50C U64C the yeast fitness was at most 0.5. C29A G56C A57G G68U gave a yeast fitness of at most 0.5. In the case of C29A G58A C61G A70U, the yeast fitness is reported as 0.642. Variant C29A G58C G67A has a yeast fitness of 0.589. C29A G67A gave a yeast fitness of 0.605. C29A G67C gave a yeast fitness of 0.646. In the case of C29A U32A A65C, the yeast fitness is reported as at most 0.5. Variant C29A U32C A42U A69U has a yeast fitness of at most 0.5. C29A U35A gave a yeast fitness of 0.672. With C29A U35A G56A the yeast fitness was 0.741. For C29A U35A G56A G63A, the yeast fitness was 0.525. Variant C29A U35C A45C C49U has a yeast fitness of at most 0.5. Work on C29A U35C A45U C60G G63C yielded a yeast fitness of 0.538. Variant C29A U35G has a yeast fitness of at most 0.5. Variant C29A U47C has a yeast fitness of 0.713. C29A U47C G50C A57C showed a yeast fitness of 0.582. Work on C29G yielded a yeast fitness of 0.686. C29G A36G A65C showed a yeast fitness of at most 0.5. C29G A36G C55U showed a yeast fitness of at most 0.5. For C29G A36G G38A A45G, the yeast fitness was at most 0.5. In the case of C29G A36U A42G C55A, the yeast fitness is reported as at most 0.5. Variant C29G A36U A65U has a yeast fitness of at most 0.5. Variant C29G A36U C49U C60U has a yeast fitness of at most 0.5. For C29G A37C A42U A57G G67A, the yeast fitness was at most 0.5. Variant C29G A37C C60A A70G has a yeast fitness of at most 0.5. C29G A37C G63A showed a yeast fitness of at most 0.5. In the case of C29G A37C G63A A65G, the yeast fitness is reported as at most 0.5. Variant C29G A37G A70G has a yeast fitness of 0.562. For C29G A37G G51A C55A, the yeast fitness was at most 0.5. For C29G A37U, the yeast fitness was 0.566. C29G A37U C46U showed a yeast fitness of at most 0.5. Variant C29G A37U U59C C66G has a yeast fitness of 0.687. C29G A40C A42C A65C gave a yeast fitness of 0.565. For C29G A40C A43G A45C U47C C62U A69C, the yeast fitness was at most 0.5. Variant C29G A40C A57C has a yeast fitness of 0.551. Variant C29G A40G has a yeast fitness of 0.648. In the case of C29G A40U C66U, the yeast fitness is reported as at most 0.5. Variant C29G A40U G44A has a yeast fitness of at most 0.5. For C29G A40U G50C, the yeast fitness was 0.636. For C29G A40U G67C, the yeast fitness was 0.517. Work on C29G A42C G51A A70U yielded a yeast fitness of at most 0.5. Variant C29G A43G A45C has a yeast fitness of at most 0.5. Work on C29G A43G U64C yielded a yeast fitness of at most 0.5. Variant C29G A43U has a yeast fitness of 0.594. In the case of C29G A43U C46U G67C, the yeast fitness is reported as at most 0.5. Variant C29G A45G has a yeast fitness of 0.609. For C29G A45G G52C A57U, the yeast fitness was at most 0.5. In the case of C29G A57C C66G, the yeast fitness is reported as at most 0.5. With C29G A65C the yeast fitness was 0.564. C29G A65G showed a yeast fitness of 0.713. In the case of C29G A65U A70G, the yeast fitness is reported as 0.506. With C29G A69G the yeast fitness was at most 0.5. C29G C30A C49U showed a yeast fitness of at most 0.5. C29G C30G C49A G56C C61U gave a yeast fitness of 0.982. C29G C30U gave a yeast fitness of 0.632. For C29G C30U A36C G39A C46G, the yeast fitness was 0.52. C29G C30U A65G gave a yeast fitness of at most 0.5. C29G C30U C46U G48A G56A C61U C62G showed a yeast fitness of at most 0.5. With C29G C30U G41C C66G G68A the yeast fitness was at most 0.5. C29G C30U G58A gave a yeast fitness of 0.608. C29G C31A A43C G67A gave a yeast fitness of at most 0.5. For C29G C31A C55U A70U, the yeast fitness was at most 0.5. C29G C31A G44C A65C gave a yeast fitness of at most 0.5. Variant C29G C31A U35C G67A has a yeast fitness of at most 0.5. C29G C31A U47A U59A C60U C62G C66U showed a yeast fitness of at most 0.5. In the case of C29G C31G C46G C55U A65U, the yeast fitness is reported as 0.627. C29G C31U A37U C62U A70G gave a yeast fitness of at most 0.5. C29G C33A showed a yeast fitness of 0.641. In the case of C29G C33G, the yeast fitness is reported as 0.59. Work on C29G C33G G41C C66U yielded a yeast fitness of 0.607. Variant C29G C33G U35G G44A A57G C66U A69U has a yeast fitness of at most 0.5. In the case of C29G C33U G50A A70C, the yeast fitness is reported as at most 0.5. C29G C33U G68A gave a yeast fitness of at most 0.5. In the case of C29G C34G, the yeast fitness is reported as 0.563. Variant C29G C34G C60G has a yeast fitness of 0.562. In the case of C29G C34U A42G, the yeast fitness is reported as at most 0.5. With C29G C34U G52A C60U the yeast fitness was 0.548. In the case of C29G C34U U59C, the yeast fitness is reported as 0.631. Work on C29G C46A G68A yielded a yeast fitness of at most 0.5. With C29G C46G G48C the yeast fitness was 0.533. With C29G C46U the yeast fitness was 0.611. Work on C29G C46U A57G yielded a yeast fitness of 0.642. With C29G C46U A57G C61U the yeast fitness was at most 0.5. With C29G C46U C66U the yeast fitness was 0.606. C29G C46U G56A showed a yeast fitness of at most 0.5. In the case of C29G C49A, the yeast fitness is reported as 0.664. C29G C49A A70C gave a yeast fitness of 0.538. With C29G C49A A70G the yeast fitness was at most 0.5. C29G C49A U64A gave a yeast fitness of at most 0.5. In the case of C29G C49G A57G, the yeast fitness is reported as 0.6. C29G C49G C55A showed a yeast fitness of at most 0.5. C29G C49G C60G gave a yeast fitness of at most 0.5. Variant C29G C49G G51U A57G has a yeast fitness of at most 0.5. Variant C29G C49G G56A has a yeast fitness of at most 0.5. Variant C29G C49G G63C has a yeast fitness of at most 0.5. Variant C29G C49G G68C has a yeast fitness of at most 0.5. C29G C49U A65C gave a yeast fitness of at most 0.5. For C29G C49U G58C, the yeast fitness was 0.558. Variant C29G C49U G63A has a yeast fitness of 0.513. Work on C29G C55A yielded a yeast fitness of 0.577. C29G C55A A69U gave a yeast fitness of at most 0.5. C29G C55G showed a yeast fitness of 0.538. With C29G C55U A65C A70U the yeast fitness was 0.532. In the case of C29G C60A G67A, the yeast fitness is reported as at most 0.5. With C29G C60U the yeast fitness was 0.576. With C29G C60U G67A A69U the yeast fitness was 0.588. Work on C29G C61U C66A yielded a yeast fitness of at most 0.5. Work on C29G C62U G68A yielded a yeast fitness of 0.542. With C29G G38C C49U A65U the yeast fitness was at most 0.5. Variant C29G G39C has a yeast fitness of 0.852. C29G G39C A65C gave a yeast fitness of 0.546. Variant C29G G39C U47A has a yeast fitness of 0.978. For C29G G41A, the yeast fitness was 0.723. With C29G G41A A57G the yeast fitness was at most 0.5. C29G G41A C61U showed a yeast fitness of 0.531. With C29G G41A U47G the yeast fitness was at most 0.5. C29G G41C A65U gave a yeast fitness of at most 0.5. For C29G G44A, the yeast fitness was 0.593. For C29G G44A G58C, the yeast fitness was at most 0.5. Work on C29G G44C C49A U64C yielded a yeast fitness of at most 0.5. In the case of C29G G48A A65G C66U, the yeast fitness is reported as at most 0.5. With C29G G48A G67C the yeast fitness was at most 0.5. C29G G48A U59C gave a yeast fitness of at most 0.5. Work on C29G G48C C60G yielded a yeast fitness of 0.515. Variant C29G G48C C61A has a yeast fitness of 0.564. Variant C29G G50A has a yeast fitness of 0.605. In the case of C29G G50A A57U A70U, the yeast fitness is reported as at most 0.5. C29G G50C C66A gave a yeast fitness of 0.518. Work on C29G G51A A69U yielded a yeast fitness of at most 0.5. For C29G G52C A57U, the yeast fitness was at most 0.5. In the case of C29G G52C A57U A65G, the yeast fitness is reported as at most 0.5. C29G G56C gave a yeast fitness of at most 0.5. Work on C29G G58C yielded a yeast fitness of 0.642. C29G G68C showed a yeast fitness of 0.595. Work on C29G U32A A65U yielded a yeast fitness of at most 0.5.

From the RNAGym collection of RNA variant scans (doi:10.1126/science.aae0568)
